# Test results from publication PMC6347502 (Photochemistry and photobiology, 2018).
# Values joined by “and” are separate entries in the source; they are usually repeats but may differ in a detail not shown here. Equal values may be shown once. Read-outs that look alike come from different tables or passages of the source.
# Legend:
# [1] = Nanosecond transient absorption lifetime; assay type: physicochemical; conditions: degassed MeCN
# How it was run: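 Nanosecond laser flash photolysis on MeCN solutions argon-purged for 45 min. Excitation was 355 nm from a Nd:YAG third harmonic (4.1 ns pulse, 1 Hz). Transient difference absorption spectra were recorded and lifetimes taken from signal decays.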
# [2] = system: SK-MEL-28 malignant melanoma cells; test: Cytotoxicity and photocytotoxicity, resazurin cell viability, melanoma cells; assay type: cell-based, human
# How it was run: (§1)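 HL-60 cells (suspension, RPMI 1640 + 20% FBS) or SK-MEL-28 cells (adherent, EMEM + 10% FBS) were used in log phase at ≥93% viability and equilibrated for 3 h. Chloride salts were diluted in DPBS (1 nM–300 µM; DMSO <0.1%) and incubated 16 h at 37 °C, 5% CO₂. Cells were then kept dark or given 100 J cm⁻² of visible light (400–700 nm, 44 mW cm⁻²) or red LED light (625 nm, 52.5 mW cm⁻²). After 48 h, resazurin was added for 3 h; fluorescence ex 530/em 620 nm. Triplicate. EC50 from sigmoidal dose–response fit; PI = dark/light EC50.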
# [3] = Steady-state and time-resolved emission; assay type: physicochemical
# How it was run: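 PF₆⁻ salts, 5–20 µM, in MeCN argon-sparged in a long-stem cuvette, or as 4:1 EtOH:MeOH glass frozen in liquid N₂ (77 K). Quantum yields from corrected steady-state spectra relative to [Ru(bpy)₃](PF₆)₂ (0.095 deaerated MeCN at 298 K; 0.38 at 77 K). Lifetimes measured with nitrogen/dye laser excitation at 457 nm, monitored at emission maximum, stroboscopic detection.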
# [4] = Singlet oxygen sensitization quantum yield; assay type: physicochemical
# [5] = UV-vis absorption, molar extinction coefficient at 625 nm; assay type: physicochemical
# How it was run: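 PF₆⁻ salts in spectroscopic-grade MeCN. ε was taken from the slope of absorbance versus concentration over five concentrations, measured in duplicate.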
# [6] = system: HL-60 human promyelocytic leukemia cells; test: Cytotoxicity and photocytotoxicity, resazurin cell viability, leukemia cells; assay type: cell-based
# How it was run: as §1
# pUC19 plasmid DNA = test: DNA photocleavage, plasmid gel mobility shift assay; assay type: biochemical; conditions: pUC19 20 μM NPs, visible light 14 J cm^−2
# [7] = cited from earlier work
# [8] = aerated MeCN; cited from earlier work
Compound,"τTA, lifetime of nonemissive 3IL state [1] [μs]","PI red light, SKMEL28 ([2]; ratio of dark to red-light (625 nm) EC50, SKMEL28)","PI (phototherapeutic index) visible light, SKMEL28 ([2]; ratio of dark to visible-light EC50, SKMEL28)","EC50 ([2]; read-out: EC50 dark, SKMEL28, SKMEL28, dark) [µM]","τem 77 K ([3]; 77 K, EtOH:MeOH (4:1) glass)","Φ (emission quantum yield) 77 K ([3]; 77 K, EtOH:MeOH (4:1) glass, PF6 salt)","τem 298 K ([3]; 298 K, argon-purged MeCN)","Φ (emission quantum yield) 298 K ([3]; 298 K, argon-purged MeCN, PF6 salt)","ΦΔ (singlet oxygen quantum yield) 298 K ([4]; air-saturated MeCN at 298 K, relative to [Ru(bpy)3](PF6)2)","1O2 quantum yield (ΦΔ) ([4]; air-saturated MeCN, room temperature)",molar absorptivity at 625 nm (ε625 nm) [5] [M⁻¹ cm⁻¹],"PI red light, HL60 ([6]; ratio of dark to red-light (625 nm) EC50, HL60)","PI visible light, HL60 ([6]; ratio of dark to visible-light EC50, HL60)",MC:NP ratio for complete photocleavage (conversion of Form I to Form II DNA) (pUC19 plasmid DNA),Φem reference value ([7]; 77 K in frozen 4:1 v/v EtOH:MeOH),Φem reference value ([7]; 298 K in aerated MeCN),Φem reference value ([7]; 298 K in deaerated MeCN),emission lifetime [7] [μs],ΦΔ of standard [8]
"F[P-](F)(F)(F)(F)F.F[P-](F)(F)(F)(F)F.[Ru+2].c1ccc(-c2ccccn2)nc1.c1ccc(-c2ccccn2)nc1.c1csc(-c2ccc(-c3cc4cccnc4c4ncccc34)s2)c1 [Compound 2, Ru(bpy)2(phen-2T)PF6]",43,2,150,32 ± 1,"6,600 ns",0.14,"1,030 ns",0.0092,0.78,74–78% and 78% and 74%,< 100,19,835,1,,,,,
F[P-](F)(F)(F)(F)F.F[P-](F)(F)(F)(F)F.[Ru+2].c1ccc(-c2ccccn2)nc1.c1ccc(-c2ccccn2)nc1.c1ccc(-c2ccccn2)nc1 [[Ru(bpy)3](PF6)2],,,,,,,,,,,,,,,0.38,0.012,0.095,0.9,0.56
